From PubChem BioAssay
MrgX1 agonist: activates human MrgX1 receptor signaling; Q96LB2; MrgX1-HEK293 cells, Fluo-4 calcium fluorescence, agonist mode; stronger effect = higher value; B-score at 10 µM; 310,000 tested, 0.44% active; AID 588627;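 active means calcium response B-score plate-corrected fluorescence ratio at least 3 library SD, with starting fluorescence B-score inside 5 SD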
Target sequence (Q96LB2 whole entry, looked up): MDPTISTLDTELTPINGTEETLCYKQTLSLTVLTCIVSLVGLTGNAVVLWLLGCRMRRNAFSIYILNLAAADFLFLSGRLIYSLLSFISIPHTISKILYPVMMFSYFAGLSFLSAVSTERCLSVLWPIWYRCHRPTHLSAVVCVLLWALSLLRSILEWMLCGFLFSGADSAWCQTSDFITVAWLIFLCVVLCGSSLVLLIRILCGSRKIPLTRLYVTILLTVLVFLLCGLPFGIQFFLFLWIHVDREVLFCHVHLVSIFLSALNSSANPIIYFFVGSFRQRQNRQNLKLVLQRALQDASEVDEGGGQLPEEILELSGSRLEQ
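System: HEK293 cells stably expressing human MrgX1 receptor; Dosing: test compound in the initial addition of three; Schedule: overnight plating, then 30 min 37 °C plus 30 min room-temperature dye loading; Detection: kinetic calcium dye fluorescence, Fluo-4 NW; Controls: per-plate positive and negative controls for Z′ factor.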
PHOSPHO1 block: blocks human PHOSPHO1 phosphatase activity; inhibition, % at 13.3 µM; recombinant PHOSPHO1, absorbance phosphatase assay; AID 1565; 290,000 tested, 1.1% active; Q8TCT1; in the data active means inhibition above about 60%
RGS4 block: inhibitors of human RGS4; P49798; HEK293 M3R/RGS4 inducible, Fluo-4 calcium flux; stronger effect = higher value; triggered by carbachol at its EC20; B-score at 10 µM; 310,000 tested, 0.45% active;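 active means B-score, a plate-corrected calcium signal, over three deviations above library mean, with baseline fluorescence within five deviations of library mean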;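 further: RGS4 expression induced by doxycycline in cells with stable M3 receptor; B-score is computed from the integrated fluorescence ratio over baseline after carbachol; higher B-score means a larger calcium signal and so more RGS4 inhibition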
Target sequence (P49798 whole entry, looked up): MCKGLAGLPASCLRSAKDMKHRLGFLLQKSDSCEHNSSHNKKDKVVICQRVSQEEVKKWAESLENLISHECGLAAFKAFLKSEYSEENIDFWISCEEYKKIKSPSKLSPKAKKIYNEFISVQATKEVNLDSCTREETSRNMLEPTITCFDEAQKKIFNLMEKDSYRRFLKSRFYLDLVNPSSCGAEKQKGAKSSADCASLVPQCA
RGS4 act: potentiators or activators of RGS4. AID 463111. 310,000 tested, 0.92% active. B-score at 10 µM. HEK293 M3R/inducible RGS4, carbachol calcium flux Fluo4; stronger effect = lower value;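 active means B-score of the integrated calcium signal more than 4 SD below the library mean, with starting fluorescence not abnormally high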;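 further: negative B-score means reduced calcium response which marks RGS4 activation or potentiation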
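test system = M3R-expressing HEK293 line, RGS4 induced by doxycycline | probe or stimulus = carbachol at ECmax as muscarinic agonist stimulus | timing = dye loading 30 min 37 °C, buffer rest 30 min RT | signal = calcium dye Fluo4 fluorescence | evaluation = B score from integrated fluorescence ratio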
MrgX1 allo act: human MrgX1 positive allosteric modulation, primary screen | Q96LB2 | MrgX1-HEK293, Fluo-4 calcium flux, FDSS; stronger effect = higher value | B-score at 10 µM | 310,000 tested, 0.63% active | AID 588675;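 active means plate-corrected calcium response at least 3 library SD above typical, normal starting fluorescence, not activating the receptor alone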;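 further: compound read alongside a low EC10 to EC30 dose of BAM8-22 agonist; peak minus trough fluorescence over baseline measured at the second addition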
MrgX1 antagonist: antagonists of human MrgX1 receptor; Q96LB2; MRGX1-HEK293 calcium flux, Fluo-4, BAM8-22 antagonism; stronger effect = lower value; B-score at 10 µM; 310,000 tested, 1.3% active;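 active means calcium-response B-score plate-corrected more than 3 library SD below zero, starting fluorescence within 5 deviations, no agonist response on first addition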;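 further: peak minus trough fluorescence over baseline after final BAM8-22 challenge near maximal dose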
Large screens that a line does not name were inactive. Most compounds without a hit are left out; they make up all but 4.5% or so of the library.

Cc1cc(C(=O)COc2ccccc2Cl)c(C)n1-c1ccc2c(c1)OCO2	RGS4 act -7.5
Brc1ccc(-c2nn3c(-c4ccco4)nnc3s2)o1	PHOSPHO1 block 99
Cc1[nH]c(=O)[nH]c(=O)c1S(=O)(=O)Nc1cccc([N+](=O)[O-])c1C	none
COc1ccc(C(=O)CSC#N)cc1OC	MrgX1 agonist 34.6
CC(=O)Nc1sc(NC(=O)c2ccco2)nc1-c1cccs1	none
Cc1ccc(Nc2nc(N3CCOCC3)nc(N3CCOCC3)n2)cc1C	none
CC(C)(C)c1ccc(/C([O-])=C(/C(=S)NCc2ccco2)[n+]2ccccc2)cc1	PHOSPHO1 block 84
O=c1oc2ccccc2cc1-c1cn2ccccc2n1	MrgX1 agonist 27
COc1cc(CCC(C)=O)ccc1OC(=O)c1c(F)cccc1Cl	none
CCOc1ccc(S(=O)(=O)Nc2ncn[nH]2)cc1	none
O=C(Cn1cc([N+](=O)[O-])cn1)N1CCCc2ccccc21	PHOSPHO1 block 63.7
CC1(C)CCCN(C(=O)c2ccc3c(c2NCCO)C(=O)c2ccccc2C3=O)C1	MrgX1 allo act 15
N#CC1=C(SCc2ccccc2)NC2=C(C(=O)CCC2)C1c1ccc2c(c1)OCO2 (stereo not drawn)	PHOSPHO1 block 93
COc1ccccc1C(=O)NCC(=O)N/N=C/c1cn[nH]c1-c1ccccc1	none
CN(C)S(=O)(=O)c1ccc(S(=O)(=O)NCc2ccc3c(c2)OCO3)cc1	none
CCn1c2ccc(F)cc2c2nnc(SCCN3CCCCC3)nc21	RGS4 act -6.96
CC(COc1ccccc1Cc1ccccc1)N1CCCCC1 (stereo not drawn)	RGS4 act -7.38 (no result: PHOSPHO1 block)
CN(C)CCCNC(=O)N1c2ccccc2C=Cc2ccccc21	RGS4 act -7.2
Nc1ccc(/C=C/C(=O)c2ccco2)cc1	MrgX1 agonist 49.7
COc1ccc([C@@H]2[C@@H](C(=O)C(C)(C)C)N3N=Cc4ccccc4[C@@H]3C23C(=O)OC(C)(C)OC3=O)cc1OC	RGS4 act -7.2
Cc1cccc(N(CC(=O)NC2CCCCC2)C(=O)c2csnn2)c1	none
Cc1nn2c(N)c(-c3ccccc3)cnc2c1-c1ccccc1	none
COC(=O)c1ccc(/C(O)=C(\C#N)c2nc3ccccc3s2)cc1	MrgX1 agonist 28
CCOC(=O)c1sc(=S)n(Cc2ccccc2)c1N	MrgX1 agonist 47.3
CC(C)Cn1c(N)c(C(=O)COC(=O)[C@@H]2CCCN2C(=O)c2cccs2)c(=O)n(C)c1=O	none
CCn1c(=O)c(C(=O)NNC(=O)c2ccccc2)c(O)c2ccccc21	MrgX1 agonist 30.2
COC(=O)N1CCCc2cc(C)ccc21	none
COc1ccc(C2CC(=O)C(CS(=O)(=O)c3ccccc3)C(=O)C2)cc1 (stereo not drawn)	none
CC(C)c1ccc(/C=N/NC(=O)C(=O)NCCCN2CCOCC2)cc1	none
CCOc1ccc2nc(NC(=S)NCc3ccccc3)sc2c1	PHOSPHO1 block 71.9
O=C(CSc1nc(-c2ccc(F)cc2)cs1)NC(=O)NCc1ccco1	PHOSPHO1 block 79
O=C(OCc1csc(-c2ccccc2)n1)c1ccccc1O	none
Cc1ccc(NC(=O)NNC(=O)c2snnc2C)cc1	none
CCn1c(COc2ccccc2)nnc1SCC(=O)CC(=O)Nc1ccccc1OC	PHOSPHO1 block 92
CCCC1=Nc2cc(C(=O)N3CCN(c4ccccn4)CC3)ccc2Sc2ccc(C)cc21	RGS4 act -7.5
CCCCC(CC)CN=C(N)NC(N)=NCCCCCCN=C(N)NC(N)=NCC(CC)CCCC (stereo not drawn)	MrgX1 agonist 170 (no result: PHOSPHO1 block, RGS4 block, RGS4 act)
Cc1ccc(NC2c3ncccc3C(=O)N2c2ccccc2C)cc1C (stereo not drawn)	PHOSPHO1 block 86
O=Cc1ccc(OCC(=O)Nc2ccccc2C(F)(F)F)cc1	none
CCOC(=O)c1cnn(-c2ccc(F)cc2)c1N	none
CC(C)(C)c1nc(C(C)(C)C)c(Br)c(=O)[nH]1	none
